According to ChEMBL document CHEMBL1154069, “Active site directed docking studies: synthesis and pharmacological evaluation of cis-2,6-dimethyl piperidine sulfonamides as inhibitors of acetylcholinesterase” (Eur J Med Chem, 2009):
Activity calls are given as the source filed them. The rule behind the calls is not given here.

How the values were obtained:
Rattus norvegicus [1] = test: Antiamnesic activity against scopolamine-induced acquisition memory loss in rat assessed as times of step-down at 0.1 mg/kg, ip by step-down passive avoidance test; format: functional; details: route intraperitoneal
Acetylcholinesterase [2] = biological target: Acetylcholinesterase (Homo sapiens, UniProt P22303); test: Inhibition of human serum AChE by Ellman's assay
Acetylcholinesterase (Homo sapiens, UniProt P22303), sequence (P22303 whole entry): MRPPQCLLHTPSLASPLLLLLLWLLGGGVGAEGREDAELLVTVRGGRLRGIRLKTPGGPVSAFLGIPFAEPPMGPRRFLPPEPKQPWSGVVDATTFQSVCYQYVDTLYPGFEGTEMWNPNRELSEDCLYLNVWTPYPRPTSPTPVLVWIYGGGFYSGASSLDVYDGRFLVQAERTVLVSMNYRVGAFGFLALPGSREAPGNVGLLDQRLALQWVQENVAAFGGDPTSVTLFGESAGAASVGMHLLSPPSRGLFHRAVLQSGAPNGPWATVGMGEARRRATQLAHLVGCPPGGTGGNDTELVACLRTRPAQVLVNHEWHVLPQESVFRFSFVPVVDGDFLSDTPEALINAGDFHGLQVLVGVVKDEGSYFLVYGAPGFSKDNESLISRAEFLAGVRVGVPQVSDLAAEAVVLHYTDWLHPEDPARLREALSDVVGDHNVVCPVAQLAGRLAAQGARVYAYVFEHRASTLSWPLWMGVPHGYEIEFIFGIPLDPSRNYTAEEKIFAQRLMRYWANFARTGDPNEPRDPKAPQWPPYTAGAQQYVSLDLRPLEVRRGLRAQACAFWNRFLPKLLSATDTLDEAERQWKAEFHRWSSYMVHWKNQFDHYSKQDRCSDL

Rattus norvegicus [3] = test: Antiamnesic effect against scopolamine-induced memory loss in rat assessed as basal latency to reach shock free zone 2 at 0.1 mg/kg, ip; format: functional; details: route intraperitoneal
Acetylcholinesterase [4] = biological target: Acetylcholinesterase (Electrophorus electricus, UniProt O42275); test: Inhibition of electric eel AChE by Ellman's method
Acetylcholinesterase (Electrophorus electricus, UniProt O42275), sequence (O42275 whole entry): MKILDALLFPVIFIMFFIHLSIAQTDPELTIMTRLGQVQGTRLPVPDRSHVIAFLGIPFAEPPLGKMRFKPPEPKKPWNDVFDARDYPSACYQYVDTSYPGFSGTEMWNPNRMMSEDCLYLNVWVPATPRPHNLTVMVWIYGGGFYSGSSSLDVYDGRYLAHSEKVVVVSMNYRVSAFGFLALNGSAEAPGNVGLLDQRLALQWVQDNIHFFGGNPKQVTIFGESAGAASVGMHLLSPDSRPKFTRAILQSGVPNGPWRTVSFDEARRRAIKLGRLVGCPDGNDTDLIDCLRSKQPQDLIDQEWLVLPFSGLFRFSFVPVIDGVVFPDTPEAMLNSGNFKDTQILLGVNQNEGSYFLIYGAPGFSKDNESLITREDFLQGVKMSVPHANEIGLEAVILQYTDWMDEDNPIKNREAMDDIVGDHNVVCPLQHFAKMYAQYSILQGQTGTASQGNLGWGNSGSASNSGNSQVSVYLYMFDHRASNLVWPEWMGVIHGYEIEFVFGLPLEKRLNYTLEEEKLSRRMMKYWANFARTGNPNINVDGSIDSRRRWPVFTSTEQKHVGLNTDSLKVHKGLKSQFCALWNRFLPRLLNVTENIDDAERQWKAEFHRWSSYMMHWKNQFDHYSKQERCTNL
Summary of the method: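 Commercial electric eel enzyme assayed like rat brain AChE: inhibitor, buffer and DTNB preincubated 10 min, acetylthiocholine iodide added, A412 followed each minute over 10 min at 37 °C. Percentage inhibition versus uninhibited activity at varied concentrations; duplicates averaged. Neostigmine reference 25–500 nM.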

Rattus norvegicus [5] = test: Antiamnesic activity against scopolamine-induced memory loss in rat assessed as basal latency to reach shock free zone 3 at 0.1 mg/kg, ip; format: functional; details: route intraperitoneal
Rattus norvegicus [6] = test: Antiamnesic activity against scopolamine-induced memory loss in rat assessed as basal latency to reach shock free zone 1 at 0.1 mg/kg, ip; format: functional; details: route intraperitoneal
Acetylcholinesterase [7] = biological target: T1, Acetylcholinesterase (Rattus norvegicus, UniProt P37136); test: Inhibition of Wistar rat brain homogenate AChE by Ellman's assay
T1 sequence (P37136 whole entry): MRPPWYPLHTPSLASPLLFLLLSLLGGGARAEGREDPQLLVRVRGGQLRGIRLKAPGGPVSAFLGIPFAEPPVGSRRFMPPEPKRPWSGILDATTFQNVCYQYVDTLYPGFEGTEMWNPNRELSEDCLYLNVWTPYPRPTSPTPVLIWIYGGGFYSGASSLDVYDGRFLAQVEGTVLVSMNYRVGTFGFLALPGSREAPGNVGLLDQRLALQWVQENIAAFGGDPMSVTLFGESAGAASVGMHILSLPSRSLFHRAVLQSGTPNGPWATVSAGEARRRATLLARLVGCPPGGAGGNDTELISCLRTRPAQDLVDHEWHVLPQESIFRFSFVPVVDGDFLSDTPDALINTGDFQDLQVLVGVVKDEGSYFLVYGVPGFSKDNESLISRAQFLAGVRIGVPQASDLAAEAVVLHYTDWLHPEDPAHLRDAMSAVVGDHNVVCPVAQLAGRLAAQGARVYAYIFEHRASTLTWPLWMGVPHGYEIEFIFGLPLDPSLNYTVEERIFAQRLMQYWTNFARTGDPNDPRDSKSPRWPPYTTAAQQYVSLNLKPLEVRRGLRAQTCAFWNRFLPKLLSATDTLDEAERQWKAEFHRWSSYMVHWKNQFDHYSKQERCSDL
Summary of the method: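 Enzyme from Wistar rat brain homogenised 5 min in 0.1 M KH2PO4 pH 8; protein by Lowry (BSA standard). Inhibitor preincubated 10 min with enzyme, buffer and DTNB before adding acetylthiocholine iodide (fresh, pH 7 phosphate). A412 read every 1 min for 10 min at 37 °C. Activity as percentage of uninhibited enzyme; duplicates, means reported.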

Rattus norvegicus [8] = test: Antiamnesic activity against scopolamine-induced memory loss in rat assessed as reversal of number of mistakes made in 15 min at 0.1 mg/kg, ip; format: functional, organism-based; parameters: dose 0.1 mg/kg

| SMILES | Activity (Rattus norvegicus [1]) [times] | IC50 (Acetylcholinesterase [2]) [nM] | Activity (Rattus norvegicus [3]) [s] | IC50 (Acetylcholinesterase [4]) [nM] | Activity (Rattus norvegicus [5]) [s] | Activity (Rattus norvegicus [6]) [s] | IC50 (Acetylcholinesterase [7]) [nM] | Activity (Rattus norvegicus [8]) |
| --- | --- | --- | --- | --- | --- | --- | --- | --- |
| C[C@@H]1CCC[C@H](C)N1S(=O)(=O)c1ccc([N+](=O)[O-])cc1 | 3 | 1150 | 9 | 1210 | 7 | 34 | 1200 |  |
| C[C@@H]1CCC[C@H](C)N1S(C)(=O)=O | 2 | 75 | 4 | 90 | 0.7 | 20 | 85 | Active |
| C[C@@H]1CCC[C@H](C)N1S(=O)(=O)c1ccccc1[N+](=O)[O-] | 2 | 185 | 5 | 180 | 0.9 | 17 | 195 | Active |
| C[C@@H]1CCC[C@H](C)N1S(=O)(=O)c1ccccc1 | 4 | 392 | 7 | 388 | 4 | 26 | 362 |  |
| C[C@@H]1CCC[C@H](C)N1S(=O)(=O)c1cc(Cl)ccc1Cl | 2 | 90 | 4 | 81 | 0.8 | 16 | 75 | Active |
| C[C@@H]1CCC[C@H](C)N1S(=O)(=O)c1cccc([N+](=O)[O-])c1 | 4 | 192 | 6 | 200 | 4 | 22 | 186 | Active |
| CN(C)C(=O)Oc1cccc([N+](C)(C)C)c1 [NEOSTIGMINE BROMIDE] |  |  |  | 53 |  |  | 40 |  |
| Cc1ccc(S(=O)(=O)N2[C@H](C)CCC[C@@H]2C)cc1 | 4 | 368 | 8 | 365 | 5 | 27 | 362 |  |
| C[C@@H]1CCC[C@H](C)N1S(=O)(=O)c1ccc(Cl)cc1 | 3 | 318 | 8 | 312 | 5 | 25 | 325 |  |
| C[C@@H]1CCC[C@H](C)N1S(=O)(=O)c1ccc(C(C)(C)C)cc1 | 4 | 458 | 9 | 450 | 6 | 28 | 463 |  |
